Compound activity from PubChem.
STEP block = STEP phosphatase inhibitors, primary screen, biochemical, fluorescence intensity, uHTS | Tyrosine-protein phosphatase non-receptor type 5 (Homo sapiens), P54829 | recombinant STEP, OMFP fluorogenic substrate | inhibition, % at 20 µM | 0.25% of 360,000 active;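 active = inhibition at 20 µM, scaled per plate between control wells, above about 37%, limit read from the data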;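 also: 0% = DMSO with enzyme and substrate and 100% = substrate only without enzyme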
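Material: STEP (striatal-enriched tyrosine phosphatase) enzyme, cell-free | Medium: 50 mM Bis-Tris pH 6.0 with 2.5 mM DTT and 0.005% Tween 20 | Read-out: Percent inhibition scaled to no-enzyme and uninhibited-enzyme controls, plate-pattern corrected | Signal: Fluorescence read at 480 nm ex / 540 nm em | Times: 20 min reaction, room temperature, in the dark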
Scp1 inh = Scp-1 phosphatase inhibitors, primary screen, biochemical, colorimetric, uHTS; Recombinant Scp1, phosphopeptide, malachite green phosphate absorbance; inhibition, % at 20 µM; 0.88% of 340,000 active;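 active = inhibition above about 50% at 20 µM, limit read from the data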;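 also: plate controls were DMSO wells with enzyme for no effect and wells lacking enzyme for full effect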
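System: truncated SCP-1 phosphatase (76-261aa); medium: Tris acetate buffer pH 5.5 with MgCl2 and Tween-20; incubation: 45 min room-temperature reaction, 5 min colour, 30 min stabiliser; compound: single 20 µM dose, 1% DMSO; reagent: Phosphorylated 17-residue peptide substrate; read-out: % inhibition at 20 µM; technique: colorimetric free-phosphate detection, absorbance 630 nm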
NadD inh = inhibitors of S. aureus NadD, primary screen, biochemical, colorimetric, uHTS | Nicotinate-nucleotide adenylyltransferase NadD (Staphylococcus aureus N315) | purified NadD enzyme, colorimetric absorbance read-out | inhibition, % at 20 µM | 0.78% of 360,000 active | AID 602399, 2012; in the data active = inhibition above about 26%
SUMO1-SIM PPI = modulators of SUMO1 protein-protein interactions, primary screen, biochemical, uHTS; SUMO1 binding to a labelled peptide, TR-FRET, 1 h; inhibition, % at 20 µM; 0.33% of 360,000 active; AID 602429, 2012; in the data active = inhibition above about 37%
DNMT1 inh = human DNMT1 methyltransferase inhibitors, primary screen, biochemical, molecular beacon, fluorescence, HinP1I cleavage, uHTS | 0.83% of 360,000 active | inhibition (reported as % activation of signal), % at 10 µM | DNA (cytosine-5)-methyltransferase 1 (Homo sapiens), P26358; in the data active = inhibition above about 50%
LMPTP block = LMPTP phosphatase inhibitors, primary screen, biochemical, fluorescence intensity, uHTS; Low molecular weight phosphotyrosine protein phosphatase (Homo sapiens), P24666; recombinant LMPTP-A, OMFP fluorogenic substrate; inhibition, % at 20 µM; 0.22% of 360,000 active;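 active = compounds that cut the enzyme signal by at least half of the control window in the single-dose screen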;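 also: plate controls were DMSO wells with enzyme plus substrate for no effect and substrate without enzyme for full effect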
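Assay system: LMPTP-A, protein tyrosine phosphatase of low molecular weight / Medium: pH 6.0 Bis-Tris buffer with DTT and Triton X-100 / Schedule: 50 min enzyme reaction at room temperature, protected from light / Measured by: endpoint fluorescence intensity from OMFP dephosphorylation / Read-out basis: % inhibition relative to no-enzyme and uninhibited control wells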
Starred values were filed as active, the others as inactive; . = no result shown. The list is not random: actives were taken first. Their share in the collection is about 2.4%.

SMILES | STEP block | Scp1 inh | NadD inh | SUMO1-SIM PPI | DNMT1 inh | LMPTP block
Cc1ccc(NC(=O)CN2C(=O)S/C(=C/c3ccc(-c4cccc(C(=O)O)c4)o3)C2=O)cc1 | 40* | 65* | 21 | 17 | 56* | 64*
COc1ccc(C2CC(=O)Oc3cc(C)c(Cl)c(C)c32)cc1 (stereo not given) | 1 | 15 | -6 | 2 | 2 | 3
COC(=O)Cn1c(C)c(C(C)=O)c(C(C)=O)c1C | -3 | -15 | -6 | 48* | 0 | 1
CCCN(CCC)C(=O)CC(c1ccc(F)cc1)c1ccco1 (stereo not given) | 48* | -9 | 8 | -3 | 12 | 1
c1ccc2c(-c3[nH]ncc3CNCCCn3ncc4ccccc43)cccc2c1 | 2 | 1 | -2 | 0 | -4 | 1
CC1CCCN(Cc2c(O)ccc3c2O/C(=C\c2ccco2)C3=O)C1 (stereo not given) | -6 | 6 | 14 | 2 | 61* | 14
O=C1C=C(O)c2c(O)cc(O)c(O)c2C1=O | 95* | 47 | 12 | 12 | 12 | 76*
C=CCc1cccc2cc(C(=O)NCc3cccnc3)c(=O)oc12 | 1 | -4 | 23 | -19 | 2 | 52*
O=c1cc(CN2CCN(Cc3ccccc3)CC2)c2ccc(O)c(O)c2o1 | 4 | 29 | 15 | -9 | 4 | 55*
CCN(CC)S(=O)(=O)c1ccc2oc(C(=O)NC(C)C)c(C)c2c1 | -1 | -3 | -8 | 2 | 2 | 0
COc1cc(-n2c(=O)c3ccccc3n(CC(=O)c3ccc(Br)cc3)c2=O)cc(OC)c1OC | 4 | 9 | -9 | -9 | 4 | 39
O=C(CNC(=O)c1ccccc1F)NCCOc1ccccc1Cl | -2 | -3 | -6 | 0 | 9 | -2
N#CC1=C2SCN(Cc3ccccc3)CN2C(=O)CC1c1cccs1 (stereo not given) | 48* | -1 | 1 | 3 | -3 | 6
O=c1cc(-c2ccc(O)cc2)oc2c(O)c(O)c(O)c(O)c12 | 2 | 69* | 1 | -3 | 4 | 41
CC(=O)c1ccc(NC(=O)c2ccc(N3C(=O)c4cccnc4C3=O)cc2)cc1 | 2 | 7 | 6 | 41* | -5 | 3
O=[N+]([O-])c1ccc(Cl)c2c1C1C=CCC1C(c1ccccn1)N2 (stereo not given) | 4 | -3 | 41* | 17 | 51* | 14
CC(C)C(=O)NC(c1ccco1)c1ccc2cccnc2c1O (stereo not given) | -3 | -15 | -2 | -7 | 2 | 1
CC(C)C[C@@H](CN1CCC[C@@H]1CN1C(=S)NC[C@@H]1Cc1ccc(O)cc1)N1C[C@H](Cc2ccc(O)cc2)N(CC2CCCCC2)C1=S | 2 | . | 42* | 4 | -54 | 3
CCn1cc(C(=O)O)c(=O)c2cc(F)c(N3CCN(C(=S)NC(=O)c4c(OC)cccc4OC)CC3)cc21 | 5 | -5 | 12 | 6 | 0 | 65*
COc1ccc(C2=CC3=C(Br)C(=O)C(C)(OC(=O)c4cccs4)C(=O)C3=CO2)cc1 (stereo not given) | 2 | 9 | 27 | 44* | -9 | 0
CC[C@H](C)/C=C(C)/C=C/c1cc2c(cn1)C(=O)[C@@](C)(OC(C)=O)C(O)=C2Cl | 10 | . | 13 | -12 | 30 | 4
COCCN(C(=O)c1ccc(N(C)S(=O)(=O)c2ccc(C)cc2)cc1)c1c(N)n(CC(C)C)c(=O)[nH]c1=O | -3 | 0 | 7 | 2 | 7 | 0
NS(=O)(=O)c1ccc(N/N=C/c2ccncc2)cc1 | 0 | -5 | 3 | -26 | 2 | 2
C=CCn1c(SCC(=O)c2[nH]c(C)c(C(=O)OCC)c2C)nc2scc(-c3ccc(OC)cc3)c2c1=O | 0 | -4 | 9 | -4 | 33 | 1
CCn1cc(C(=O)NC(C)C23CC4CC(CC(C4)C2)C3)cn1 (stereo not given) | -2 | 1 | 2 | 6 | 4 | 0
SMILES | STEP block | Scp1 inh | NadD inh | SUMO1-SIM PPI | DNMT1 inh | LMPTP block
COc1ccc(C(=O)Nc2ccc(NC(=O)c3cccs3)cn2)cc1 | 1 | -1 | -2 | 46* | 9 | 1
CCOC(=O)c1ccc(N2CC(O)=C(c3nc4ccccc4c(=O)[nH]3)C2=N)cc1 | -1 | 9 | 25 | 50* | -3 | -1
COc1cccc(OC)c1C(=O)N1CCNCC1 | -2 | 1 | 4 | -1 | 0 | -2
O=C1NC(=O)/C(=C\c2ccc(O)cc2O)S1 | 1 | 53* | -2 | 10 | 32 | 32
Cc1ccc(NC(=O)/C=C\C(=O)NCC(=O)O)cc1 | -1 | 1 | 0 | 2 | 2 | -1
O=C1[C@H]2[C@@H](c3ccc(F)cc3)N3C(=O)N(c4ccccc4)C(=O)[C@@]3(Cc3ccc(Cl)cc3)[C@H]2C(=O)N1C1CCCCC1 | 0 | -14 | 10 | 0 | -3 | 2
CCOC(=O)C1=C(C)N(C)C(=O)NC1c1cccc(O)c1 (stereo not given) | -1 | 3 | 1 | 56* | -1 | 0
O=C(/C=C/c1cccs1)Nc1nccs1 | -5 | -6 | 8 | -4 | 1 | -2
CCOC(=O)C1=C(COc2ccccc2)NC(=O)NC1c1ccc(Cl)cc1 (stereo not given) | -3 | 50 | -4 | 69* | 4 | -1
COCCNc1nc(NCc2cccs2)nc2ccsc12 | 2 | . | 5 | 1 | -38 | 39
Cc1coc2c1C(=O)C(=O)c1c-2ccc2c1CCCC2(C)C | 3 | -4 | 33* | 9 | 52* | 9
COC(=O)C1=C(O)/C(=C\c2ccc(CNS(=O)(=O)c3ccc(Cl)cc3)o2)N=C1C | 4 | 11 | 10 | 15 | 25 | 2
C[C@H](NC(=O)c1nc[nH]c1C(=O)N1CCNCC1)C(=O)OCc1ccccc1 | -1 | -3 | 2 | -3 | 6 | -3
CCn1c(SCC(=O)Nc2ncc(C(F)(F)F)cc2Cl)nnc1-c1ccccc1 | -1 | 1 | -2 | -6 | -2 | 0
O=C(N/C(=C\c1cccc([N+](=O)[O-])c1)C(=O)N1CCOCC1)c1cccc(Br)c1 | 1 | 4 | 1 | -22 | 5 | -2
CCOC(=O)c1c(C)[nH]c(C(=O)N/N=C\c2ccccc2O)c1C | 1 | -10 | -3 | 1 | -3 | 0
